Key:
[1] = species: Cavia porcellus; assay: Relative potency towards guinea pig ileum relative to [Leu5]-enkephalin; type: functional
In short: (§1)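 The [Leu5]enkephalin standard's log dose-response curve was run on each individual ileum or vas deferens preparation. Test IC50 values for inhibition of electrically evoked contractions were normalized to it, giving potency relative to [Leu5]enkephalin.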

[2] = species: Cavia porcellus; assay: Compound was tested in vitro for inhibition of electrically evoked contractions of the guinea pig ileum; type: functional
In short: (§2)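 Electrically stimulated guinea pig ileum or mouse vas deferens preparations; inhibition of evoked contractions measured. Each preparation also gave a log dose-response curve for the [Leu5]enkephalin standard, and test IC50 values were normalized against it. Naloxone Ki came from the ratio of IC50 values with and without a fixed naloxone concentration.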

[3] = species: Mus musculus; assay: Compound was tested in vitro for inhibition of electrically evoked contractions of the mouse vas deferens; type: functional; in short: as §2
[4] = species: Mus musculus; assay: Relative potency towards mouse vas deferens relative to [Leu5]-enkephalin; type: functional; in short: as §1
[5] = target: Delta-type opioid receptor (Rattus norvegicus, UniProt P33533); assay: Displacement of [3H]DSLET from rat brain membrane opioid receptor delta
Sequence of Delta-type opioid receptor (P33533 whole entry): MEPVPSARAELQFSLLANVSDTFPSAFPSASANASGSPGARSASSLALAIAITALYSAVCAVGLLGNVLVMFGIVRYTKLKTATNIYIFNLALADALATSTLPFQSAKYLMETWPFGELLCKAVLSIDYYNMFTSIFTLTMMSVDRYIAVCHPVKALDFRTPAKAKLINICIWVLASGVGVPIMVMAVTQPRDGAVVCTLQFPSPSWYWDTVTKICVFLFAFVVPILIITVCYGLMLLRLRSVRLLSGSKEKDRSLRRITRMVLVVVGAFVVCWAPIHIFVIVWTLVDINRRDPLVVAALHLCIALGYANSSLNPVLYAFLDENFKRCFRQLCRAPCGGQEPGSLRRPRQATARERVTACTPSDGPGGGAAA
In short: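 Rat brain membranes incubated with 0.78 nM [3H]DSLET at 0 °C for 2 h. IC50 taken from log dose-displacement curves.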

[6] = target: Mu-type opioid receptor (Rattus norvegicus, UniProt P33535); assay: Displacement of [3H]DAGO from rat brain membrane opioid receptor mu
Sequence of Mu-type opioid receptor (P33535 whole entry): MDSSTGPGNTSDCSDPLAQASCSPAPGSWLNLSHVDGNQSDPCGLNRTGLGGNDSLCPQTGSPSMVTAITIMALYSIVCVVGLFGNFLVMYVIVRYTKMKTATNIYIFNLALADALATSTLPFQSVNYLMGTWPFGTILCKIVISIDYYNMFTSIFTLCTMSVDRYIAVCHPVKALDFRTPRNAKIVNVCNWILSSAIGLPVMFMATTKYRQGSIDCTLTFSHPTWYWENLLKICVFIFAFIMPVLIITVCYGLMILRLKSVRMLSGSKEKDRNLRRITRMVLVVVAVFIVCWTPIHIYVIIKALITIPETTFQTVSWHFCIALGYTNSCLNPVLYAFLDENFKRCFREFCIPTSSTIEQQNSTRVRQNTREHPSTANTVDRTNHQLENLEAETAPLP

SMILES	Relative potency [1]	IC50 [2]	IC50 [3]	Relative potency [4]	Ki [5]	Ki [6]	Relative potency [3]
NC(=O)[C@@H]1CCC(=O)NCCC[C@@H](NC(=O)[C@@H](N)Cc2ccc(O)cc2)C(=O)N[C@]2(CCc3ccccc3C2)C(=O)N1 (single isomer, unassigned)	7.78	31.6 nM	254 nM	0.0449	1570 nM	8.26 nM	–
NC(=O)[C@@H]1CCC(=O)NCCC[C@@H](NC(=O)[C@@H](N)Cc2ccc(O)cc2)C(=O)NC2(Cc3ccccc3C2)C(=O)N1 [listing 1 of 2 here]	34.1	–	–	0.312	–	–	–
NC(=O)[C@@H]1CCC(=O)NCCC[C@@H](NC(=O)[C@@H](N)Cc2ccc(O)cc2)C(=O)N[C@H](Cc2ccccc2)C(=O)N1	0.28	–	–	0.00295	14000 nM	–	3860 nM
NC(=O)[C@@H]1CCC(=O)NCCC[C@@H](NC(=O)[C@@H](N)Cc2ccc(O)cc2)C(=O)N[C@@H](Cc2ccccc2)C(=O)N1	210	1.17 nM	1.11 nM	10.3	3.21 nM	0.981 nM	–
NC(=O)[C@@H]1CCC(=O)NCCC[C@@H](NC(=O)[C@@H](N)Cc2ccc(O)cc2)C(=O)NC2(Cc3ccccc3C2)C(=O)N1 [listing 2 of 2 here]	–	7.21 nM	36.5 nM	–	209 nM	4.21 nM	–
C[C@]1(Cc2ccccc2)NC(=O)[C@H](NC(=O)[C@@H](N)Cc2ccc(O)cc2)CCCNC(=O)CC[C@@H](C(N)=O)NC1=O	74.3	3.31 nM	5.51 nM	2.07	54.6 nM	7.17 nM	–
NC(=O)[C@@H]1CCC(=O)NCCC[C@@H](NC(=O)[C@@H](N)Cc2ccc(O)cc2)C(=O)N[C@@H](Cc2ccc3ccccc3c2)C(=O)N1	60.5	4.07 nM	10.9 nM	1.05	50.7 nM	2.56 nM	–
NC(=O)[C@@H]1CCC(=O)NCCC[C@@H](NC(=O)[C@@H](N)Cc2ccc(O)cc2)C(=O)N[C@@H](CCc2ccccc2)C(=O)N1	42.3	5.82 nM	34.3 nM	0.332	15.4 nM	–	–
NC(=O)[C@@H]1CCC(=O)NCCC[C@@H](NC(=O)[C@@H](N)Cc2ccc(O)cc2)C(=O)N[C@@]2(CCc3ccccc3C2)C(=O)N1 (single isomer, unassigned)	0.863	285 nM	3070 nM	0.00371	3510 nM	26.3 nM	–
CN1C(=O)[C@H](NC(=O)[C@@H](N)Cc2ccc(O)cc2)CCCNC(=O)CC[C@@H](C(N)=O)NC(=O)[C@@H]1Cc1ccccc1	0.348	707 nM	2070 nM	0.00551	12800 nM	1000 nM	–
NC(=O)[C@@H]1CCC(=O)NCCC[C@@H](NC(=O)[C@@H](N)Cc2ccc(O)cc2)C(=O)N2Cc3ccccc3C[C@H]2C(=O)N1	0.0803	3060 nM	7310 nM	0.00156	50100 nM	2410 nM	–
Cc1ccccc1C[C@@H]1NC(=O)[C@H](NC(=O)[C@@H](N)Cc2ccc(O)cc2)CCCNC(=O)CC[C@@H](C(N)=O)NC1=O	453	0.543 nM	1.11 nM	10.3	9.22 nM	1.92 nM	–
NC(=O)[C@@H]1CCC(=O)NCCC[C@@H](NC(=O)[C@@H](N)Cc2ccc(O)cc2)C(=O)N[C@H](CCc2ccccc2)C(=O)N1	0.338	728 nM	4160 nM	0.00274	2600 nM	258 nM	–
